Consider eleven compounds from ChEMBL document CHEMBL4616673 (J Med Chem, 2020).

The test system of one series is HCT-116. In words: Antiproliferative activity against human HCT116 cells assessed as reduction in cell viability measured after 48 hrs by MTT assay. The series is classed as functional, cell-based. The settings on record: Homo sapiens, HCT-116, 48 h.
A further series has as its system HeLa. Briefly: Antiproliferative activity against human HeLa cells assessed as reduction in cell viability measured after 48 hrs by MTT assay. The settings on record: Homo sapiens, HeLa, 48 h. The series is classed as functional, cell-based.
Series [1] deals with Raji. Briefly: Antiproliferative activity against human Raji cells assessed as reduction in cell viability measured after 48 hrs by MTT assay. Conditions: Homo sapiens, Raji, 48 h. The series is classed as functional, cell-based.
The target of series [2] is T1, Dihydroorotate dehydrogenase (quinone), mitochondrial (Homo sapiens, UniProt Q02127). Briefly: Inhibition of human DHODH using dihydroorotate as substrate and CoQ10 as co-substrate preincubated for 30 mins followed by substrate addition by DCIP coupled microplate reader assay.
T1 sequence (Q02127 whole entry): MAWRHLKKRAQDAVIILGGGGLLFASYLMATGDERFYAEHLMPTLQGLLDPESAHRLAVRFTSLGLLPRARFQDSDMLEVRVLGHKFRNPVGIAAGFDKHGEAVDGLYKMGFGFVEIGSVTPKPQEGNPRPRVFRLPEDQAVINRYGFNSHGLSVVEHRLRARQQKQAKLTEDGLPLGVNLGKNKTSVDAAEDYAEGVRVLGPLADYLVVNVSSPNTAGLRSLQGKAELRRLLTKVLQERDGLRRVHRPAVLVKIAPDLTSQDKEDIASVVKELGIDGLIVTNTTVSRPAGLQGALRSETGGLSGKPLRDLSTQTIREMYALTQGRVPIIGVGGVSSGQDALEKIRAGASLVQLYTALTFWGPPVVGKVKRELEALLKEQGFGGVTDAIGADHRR
The subject of another series is K562. In words: Antiproliferative activity against human K562 cells assessed as reduction in cell viability measured after 48 hrs by MTT assay. It counts as functional, cell-based. Conditions: Homo sapiens, K562, 48 h.
A further series has as its system NAMALVA. In words: Antiproliferative activity against human NAMALWA cells assessed as reduction in cell viability measured after 48 hrs by MTT assay. It counts as functional, cell-based. Conditions: Homo sapiens, NAMALVA, 48 h.
In a further series the test system is A549. Briefly: Antiproliferative activity against human A549 cells assessed as reduction in cell viability measured after 48 hrs by MTT assay. It counts as functional, cell-based. The settings on record: Homo sapiens, A549, 48 h.
In the next series the test system is MCF7. In words: Antiproliferative activity against human MCF7 cells assessed as reduction in cell viability measured after 48 hrs by MTT assay. It counts as functional, cell-based. Conditions: Homo sapiens, MCF7, 48 h.
The test system of the next series is A-375. In words: Antiproliferative activity against human A375 cells assessed as reduction in cell viability measured after 48 hrs by MTT assay. The settings on record: Homo sapiens, A-375, 48 h. The series is classed as functional, cell-based.
The nature of series [3]: Solubility of the compound in PBS. The series is classed as physicochemical.
Series [4] deals with Raji. Briefly: Induction of apoptosis in human Raji cells assessed as necrotic cells at 0.25 uM measured after 48 hrs by Annexin V-FITC staining based flow cytometry (reference value: 0.12 to 0.15 %). The series is classed as functional.
Series [5] concerns Raji. In words: Induction of mitochondrial membrane potential loss in human Raji cells measured after 48 hrs by TMRM staining based fluorescence assay. The series is classed as functional, cell-based. The method, boiled down:
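Raji cells treated 48 h (CCCP as positive control), washed in PBS. Incubated with TMRM at 100 nM final for 15 min at 37 °C, fluorescence read at ex 510/em 580 nm. Mean ± SD.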

Series [6] relates to Raji. In words: Antiproliferative activity against human Raji cells assessed as inhibition of cell proliferation at 0.156 to 1.250 uM measured after 48 hrs in presence of uridine by MTT assay. The series is classed as functional, cell-based. Put shortly: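 Raji cells (ATCC; 10% FBS medium, 37 °C, 5% CO2) seeded at 2-10 × 10^3 cells/well, grown 24 h, then exposed to compound with or without uridine (500 μM) for 48 h. MTT added for 2-4 h; formazan dissolved in 20% acidified SDS overnight; absorbance read at 570 nm. Mean ± SD.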

In series [7] the test system is Raji. Briefly: Induction of apoptosis in human Raji cells assessed as necrotic cells at 0.5 uM measured after 48 hrs by Annexin V-FITC staining based flow cytometry (reference value: 0.12 to 0.15 %). The series is classed as functional.
The subject of series [8] is Raji. Briefly: Induction of apoptosis in human Raji cells assessed as live cells at 0.25 uM measured after 48 hrs by Annexin V-FITC staining based flow cytometry (reference value: 96.46 to 96.71 %). It counts as functional.
Series [9] deals with Raji. In words: Induction of apoptosis in human Raji cells assessed as live cells at 0.5 uM measured after 48 hrs by Annexin V-FITC staining based flow cytometry (reference value: 96.46 to 96.71 %). The series is classed as functional.
The test system of series [10] is Raji. Briefly: Induction of apoptosis in human Raji cells assessed as early apoptotic cells at 0.25 uM measured after 48 hrs by Annexin V-FITC staining based flow cytometry (reference value: 2.12 to 2.15 %). It counts as functional.
Series [11] concerns Raji. Briefly: Induction of apoptosis in human Raji cells assessed as live cells at 1 uM measured after 48 hrs by Annexin V-FITC staining based flow cytometry (reference value: 96.46 to 96.71 %). The series is classed as functional.
The subject of series [12] is Raji. In words: Induction of apoptosis in human Raji cells assessed as necrotic cells at 1 uM measured after 48 hrs by Annexin V-FITC staining based flow cytometry (reference value: 0.12 to 0.15 %). The series is classed as functional.
Series [13] relates to Raji. In words: Cell cycle arrest in human Raji cells assessed as accumulation at S phase at 0.5 uM measured after 24 hrs by propidium iodide/RNase staining based flow cytometry (reference value: 52%). The series is classed as functional.
Series [14] deals with Raji. In words: Induction of ROS generation in human Raji cells assessed as increase in ROS level measured after 24 hrs by DHE dye based fluorescence microplate reader assay. It counts as functional, cell-based. Put shortly: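 Raji cells treated 24 h, harvested, stained with 10 μM DHE in pre-warmed PBS for 15 min in the dark. Fluorescence read on a plate reader at ex 510/em 600 nm. Mean ± SD.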

Series [15] has as its system Raji. In words: Induction of apoptosis in human Raji cells assessed as early apoptotic cells at 1 uM measured after 48 hrs by Annexin V-FITC staining based flow cytometry (reference value: 2.12 to 2.15 %). It counts as functional.
The test system of series [16] is Raji. Briefly: Induction of apoptosis in human Raji cells assessed as early apoptotic cells at 0.5 uM measured after 48 hrs by Annexin V-FITC staining based flow cytometry (reference value: 2.12 to 2.15 %). It counts as functional.
Series [17] is described as follows: Competitive inhibition of Plasmodium falciparum DHODH.
Series [18] deals with T1, Dihydroorotate dehydrogenase (quinone), mitochondrial. Briefly: Inhibition of recombinant human DHODH expressed in baculovirus infected insect cells using dihydroorotate as substrate and decylubiquinone as co-substrate by 2,6-dichlorophenol-indophenol-coupled spectrophotometric analysis.

Values after ≈ are worked out from the molar mass of the structure shown. Active and inactive are the calls of the source. No cut-off for these calls is given here. A value given as a limit tells only on which side of the number the result lay.

For `CN(C)c1cccc(-c2c(F)cc(-n3nnc4c3C(=O)c3ccccc3C4=O)cc2F)c1`, the IC50 is 0.41 µM with HCT-116; 2.02 µM in the series on HeLa; 2.15 µM with Raji [1]; 0.0005 µM in series [2]; greater than 10 µM in the series with K562; greater than 10 µM in the series on NAMALVA. Further, the IC50 with A549 is greater than 10 µM; in the series with MCF7, greater than 10 µM; in the series on A-375, 0.02 µM. Further, the solubility in [3] was less than 10 µg/mL.

In the case of `COc1cccc(-c2c(F)cc(-n3nnc4c3C(=O)c3ccccc3C4=O)cc2F)c1`, the Activity with Raji [4] is 0.5%; with Raji [5], “Dose-dependent effect”; in the series on Raji [7], 0.36%; in the series with Raji [8] it was 91.81%; in the series with Raji [9], 91.11%; in the series with Raji [10], 3.58%. Besides, the Activity in the series with Raji [11] was 90.1%; in the series with Raji [12] it was 0.39%; with Raji [13] it was 77.98%; in the series on Raji [14], “Dose-dependent effect”; in the series on Raji [15] it was 4.24%; with Raji [16] it was 3.43%. In addition, the IC50 is 0.6 µM with HCT-116; greater than 10 µM in the series on HeLa; 0.48 µM in the series on Raji [1]; 0.009 µM in series [2]; 0.34 µM with K562; 1.04 µM with NAMALVA. The IC50 is 2.25 µM in the series on A549, greater than 10 µM in the series with MCF7 and 0.04 µM with A-375. Besides, the inhibition result with Raji [6] was “inactive”. This compound also displayed a solubility in [3] of 21.4 µg/mL (≈ 51.3 µM).

For the compound `O=C1c2ccccc2C(=O)c2c1nnn2-c1cc(F)c(-c2cccc(CO)c2)c(F)c1`, the IC50 with HCT-116 is 2.21 µM; in the series on HeLa, greater than 10 µM; in the series with Raji [1], 3.31 µM; in series [2], 0.0012 µM; in the series on K562 it was greater than 10 µM; with NAMALVA it was greater than 10 µM. Moreover, the IC50 in the series on A549 is greater than 10 µM; in the series on MCF7 it was greater than 10 µM; in the series with A-375 it was 0.03 µM. The compound further yielded a solubility in series [3] of 14.6 µg/mL (≈ 35 µM).

Compound `O=C1C(O)=C([C@H]2CC[C@H](c3ccc(Cl)cc3)CC2)C(=O)c2ccccc21` [ATOVAQUONE] yielded a Ki in [17] of 27 µM.

Take `O=C1c2ccccc2C(=O)c2c1nnn2-c1ccc(-c2ccccc2F)cc1`: the IC50 was 3.33 µM with HCT-116; greater than 10 µM in the series with HeLa; 2.23 µM in the series with Raji [1]; 0.0045 µM in [2]; 1.87 µM in the series on K562; 2.79 µM with NAMALVA. For the same compound, the IC50 in the series on A549 was greater than 10 µM; in the series with MCF7, greater than 10 µM; with A-375, 2.98 µM. Further, in series [3], the solubility is less than 10 µg/mL.

As for `COC(=O)Cc1cccc(-c2c(F)cc(-n3nnc4c3C(=O)c3ccccc3C4=O)cc2F)c1`, the IC50 is 1.61 µM with HCT-116; greater than 10 µM with HeLa; 3.76 µM in the series with Raji [1]; 0.0046 µM in [2]; 2.41 µM in the series with K562; greater than 10 µM with NAMALVA. In addition, the IC50 in the series on A549 was greater than 10 µM; in the series on MCF7 it was greater than 10 µM; with A-375, 0.42 µM. Besides, the solubility in series [3] is less than 10 µg/mL.

On to `O=C1c2ccccc2C(=O)c2c1nnn2-c1cc(F)c(-c2cccc(CO)c2F)c(F)c1`, for which the IC50 with HCT-116 was 0.15 µM; with HeLa, greater than 10 µM; in the series on Raji [1] it was greater than 10 µM; in series [2] it was 0.0012 µM; in the series on K562, greater than 10 µM; in the series on NAMALVA, greater than 10 µM. In addition, the IC50 in the series with A549 is greater than 10 µM; in the series with MCF7 it was greater than 10 µM; in the series on A-375, 0.03 µM. Moreover, the concentration in solution in series [3] (solubility) was 17.6 µg/mL (≈ 40.4 µM).

Turning to `O=C1c2ccccc2C(=O)c2c1nnn2-c1cc(F)c(-c2cccc(F)c2)c(F)c1`, the half-maximal inhibitory concentration (IC50) in the series on HCT-116 is 0.55 µM; in the series with HeLa, greater than 10 µM; in the series on Raji [1], 1.51 µM; in [2], 0.0027 µM; in the series with K562 it was greater than 10 µM; with NAMALVA, greater than 10 µM. The IC50 with A549 is greater than 10 µM; in the series on MCF7 it was greater than 10 µM; in the series with A-375, 0.19 µM. In series [3], this compound had a solubility of less than 10 µg/mL.

`Nc1cccc(-c2ccc(-n3nnc4c3C(=O)c3ccccc3C4=O)cc2)c1`: the IC50 in the series with HCT-116 is 0.88 µM; in the series on HeLa, greater than 10 µM; in the series on Raji [1], 1.36 µM; in series [2], 0.0031 µM; in the series on K562 it was greater than 10 µM; with NAMALVA, greater than 10 µM. In addition, the IC50 with A549 is greater than 10 µM; in the series with MCF7 it was greater than 10 µM; in the series on A-375, 0.25 µM. Moreover, the solubility in [3] was less than 10 µg/mL.

On to `COc1cc(-n2nnc3c2C(=O)c2ccccc2C3=O)ccc1-c1ccccc1`, for which the 50% inhibitory concentration (IC50) in the series with HCT-116 was 0.18 µM; with HeLa, greater than 10 µM; in the series with Raji [1] it was 0.79 µM; in series [2] it was 0.0041 µM; with K562 it was 0.21 µM; in the series with NAMALVA it was greater than 10 µM. Moreover, the IC50 in the series with A549 is greater than 10 µM; in the series on MCF7 it was greater than 10 µM; in the series on A-375, 0.01 µM. In addition, the solubility in series [3] came out at 15.4 µg/mL (≈ 40.4 µM).

`O=C1C(O)=C(CC=C(Cl)Cl)C(=O)c2ccccc21`: in [18], the IC50 is 0.067 µM.
